Consider one compound from ChEMBL document CHEMBL4831540, “Discovery of Aficamten (CK-274), a Next-Generation Cardiac Myosin Inhibitor for the Treatment of Hypertrophic Cardiomyopathy” (J Med Chem, 2021).

For series [1], the system named is Rattus norvegicus. Kind of series: Anti-hypertrophic cardiomyopathy in po dosed Sprague-Dawley rat assessed as reduction in fractional shortening measured upto 24 hrs by echocardiography. The format is functional, organism-based. The essentials: (§1)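 Normal Sprague–Dawley rats were given single oral doses of 0.5–4 mg/kg. Left ventricular dimensions and fractional shortening were measured by echocardiography at selected time points over 24 h, relative to vehicle treatment.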

Series [2] can be described thus: Half life in Sprague-Dawley rat at 1 mg/kg. The note with it: in vivo. The format is ADME, organism-based. The essentials: (§2)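 Rat PK with iv and po administration at 1 mg/kg. Clearance and half-life came from the iv arm, and bioavailability from the iv/po comparison.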
The target in the next series is T1, Cytochrome P450 2C8 (Homo sapiens, UniProt P10632).
T1 sequence (P10632 whole entry): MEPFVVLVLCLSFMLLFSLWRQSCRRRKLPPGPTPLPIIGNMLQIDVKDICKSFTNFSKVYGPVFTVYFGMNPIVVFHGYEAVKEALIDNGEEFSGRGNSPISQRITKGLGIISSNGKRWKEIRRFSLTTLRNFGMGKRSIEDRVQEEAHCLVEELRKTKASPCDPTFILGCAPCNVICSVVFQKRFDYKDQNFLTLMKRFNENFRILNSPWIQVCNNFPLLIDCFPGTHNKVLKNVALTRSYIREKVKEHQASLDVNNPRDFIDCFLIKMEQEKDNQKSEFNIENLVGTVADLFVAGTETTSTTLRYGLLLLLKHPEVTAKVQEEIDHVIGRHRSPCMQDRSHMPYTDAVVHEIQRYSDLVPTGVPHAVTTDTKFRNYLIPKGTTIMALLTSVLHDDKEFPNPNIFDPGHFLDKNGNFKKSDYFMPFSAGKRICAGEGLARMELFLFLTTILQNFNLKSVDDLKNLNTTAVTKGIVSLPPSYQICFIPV
In words: Inhibition of CYP2C8 in human liver microsomes assessed as paclitaxel 6a-hydroxylation reaction incubated for 30 mins in presence of NADP by LC-MS/MS analysis. The format is ADME. (In general: Liver microsomes are a subcellular fraction often used to study metabolism.)

For series [3], the system named is Rattus norvegicus. In words: Anti-hypertrophic cardiomyopathy in Sprague-Dawley rat assessed as reduction in fractional shortening at 4 mg/kg, po measured upto 24 hrs by echocardiography relative to control. The format is functional. More on the design: scale not given: the % may be the effect or the level left. The note with it: time hrs <=24. The essentials:
as §1

Series [4] in a line: Tmax in Sprague-Dawley rat at 3 mg/kg, po. The note with it: in vivo. The class given is ADME, organism-based. In a few lines:
(§3)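 Single iv or oral doses in male animals, 3 per group except dog iv (2 animals). Plasma concentration–time profiles gave Cmax, tmax, AUC0–t, clearance, steady-state volume of distribution, half-life and bioavailability.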

Series [5] is described as follows: Cmax in mouse at 1 mg/kg, po. The format is ADME, organism-based. Set-up: route oral, dose 1 mg/kg. The note with it: in vivo. In a few lines:
(§4)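 Multi-species PK study in male animals, n = 3 per group (dog IV arm n = 2). Iv and oral dosing with plasma concentration–time profiles yielding Cmax, tmax, AUC0–t, CL, Vss, t1/2 and F.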

Series [6] in a line: Tmax in mouse at 1 mg/kg, po. The format is ADME, organism-based. The note with it: in vivo. The essentials: as §3
A further series concerns the target T2, Cytochrome P450 1A2 (Homo sapiens, UniProt P05177).
T2 sequence (P05177 whole entry): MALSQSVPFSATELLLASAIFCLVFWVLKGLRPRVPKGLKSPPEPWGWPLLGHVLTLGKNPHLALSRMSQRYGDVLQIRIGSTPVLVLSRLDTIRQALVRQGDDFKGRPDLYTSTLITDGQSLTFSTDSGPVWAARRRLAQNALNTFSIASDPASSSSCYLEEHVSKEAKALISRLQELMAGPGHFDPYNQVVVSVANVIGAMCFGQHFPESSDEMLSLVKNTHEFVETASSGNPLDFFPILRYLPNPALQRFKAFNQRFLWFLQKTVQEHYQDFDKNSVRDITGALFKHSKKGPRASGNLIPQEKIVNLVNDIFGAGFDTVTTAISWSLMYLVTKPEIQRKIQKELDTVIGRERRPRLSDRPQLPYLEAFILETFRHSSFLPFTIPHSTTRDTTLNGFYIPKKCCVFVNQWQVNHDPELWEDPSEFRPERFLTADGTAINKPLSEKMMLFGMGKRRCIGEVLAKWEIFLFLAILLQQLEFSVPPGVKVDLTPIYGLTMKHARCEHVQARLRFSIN
In words: Inhibition of CYP1A2 in human liver microsomes assessed as phenacetin O-deethylation reaction incubated for 30 mins in presence of NADP by LC-MS/MS analysis. The format is ADME.

Series [7] in a line: Tmax in Sprague-Dawley rat at 8 mg/kg, po. The class given is ADME, organism-based. The note with it: in vivo. The essentials:
as §3

Series [8] can be described thus: Clearance in mouse at 0.5 mg/kg, iv. The note with it: in vivo. The class given is ADME, organism-based. In a few lines: as §4
Series [9] is described as follows: Plasma protein binding in Sprague-Dawley rat assessed as unbound fraction. The class given is ADME.
Series [10] in a line: Plasma protein binding in rat plasma assessed as unbound concentration at 5 uM incubated for 6 hrs by HPLC analysis. The class given is ADME, cell-free.
Series [11] can be described thus: Solubility of the compound at pH 6.8 by shake flask method. The note with it: buffer. The format is physicochemical. In a few lines: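 Shake-flask solubility at pH 6.8; solid form not characterized.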
Series [12] can be described thus: Oral bioavailability in cynomolgus monkey at 1 mg/kg. The format is ADME, organism-based, Macaca fascicularis. The note with it: in vivo. The essentials:
as §3

Series [13] in a line: Half life in Sprague-Dawley rat at 1 mg/kg, iv. The format is ADME, organism-based. The note with it: in vivo. In a few lines: as §2
The nature of series [14]: Half life in mouse at 1 mg/kg, po. The format is ADME, organism-based. The following applies: in vivo. In a few lines:
as §4

The next series addresses T3, Cytochrome P450 2B6 (Homo sapiens, UniProt P20813).
T3 sequence (P20813 whole entry): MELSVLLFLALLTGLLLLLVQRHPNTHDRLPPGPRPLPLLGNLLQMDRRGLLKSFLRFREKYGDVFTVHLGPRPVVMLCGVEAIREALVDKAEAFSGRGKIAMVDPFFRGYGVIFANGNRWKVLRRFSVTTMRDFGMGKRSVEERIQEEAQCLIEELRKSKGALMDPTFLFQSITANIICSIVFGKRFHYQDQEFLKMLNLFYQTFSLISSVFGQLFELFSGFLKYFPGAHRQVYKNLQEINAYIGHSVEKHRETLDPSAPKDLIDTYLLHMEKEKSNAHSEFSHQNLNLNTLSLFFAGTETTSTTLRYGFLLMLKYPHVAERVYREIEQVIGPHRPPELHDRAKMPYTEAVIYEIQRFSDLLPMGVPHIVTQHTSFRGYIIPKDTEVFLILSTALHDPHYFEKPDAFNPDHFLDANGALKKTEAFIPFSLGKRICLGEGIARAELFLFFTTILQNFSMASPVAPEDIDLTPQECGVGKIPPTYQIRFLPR
In words: Inhibition of CYP2B6 in human liver microsomes assessed as bupropion hydroxylation reaction incubated for 30 mins in presence of NADP by LC-MS/MS analysis. The class given is ADME.

Series [15] in a line: Plasma protein binding in rat assessed as unbound fraction. The class given is ADME, cell-free.
Series [16] is described as follows: AUC (0 to t) in mouse at 1 mg/kg, po. The format is ADME, organism-based. More on the design: dose 1 mg/kg. The note with it: in vivo. The essentials: as §4

Molecules are shown by their SMILES. Converted amounts (≈) assume the structure as drawn.

Usually IC10 stands for the concentration at which the effect reaches the 10% level. Usually IC50 stands for the point on the concentration scale where inhibition reaches its midpoint. Usually half-life stands for the time needed for the level to fall by half in the phase considered. For orientation: Tmax means the time at which the peak concentration occurs. What is called Cmax is the peak of the concentration-time curve. As usually defined, the clearance is a measure of how efficiently the substance is removed, as volume per time. A word on the fraction unbound: it is free concentration divided by total concentration. What is called solubility (thermodynamic) is solubility found after equilibrating the solid with the medium. In general, bioavailability refers to the share of a dose that reaches the circulation, judged against a reference dose that is usually intravenous. One may read the AUC(0-t) as the area under the concentration-time curve up to a stated or last time point. Take `CCc1nc(-c2ccc3c(c2)CC[C@H]3NC(=O)c2cnn(C)c2)no1` [AFICAMTEN]: the 10% effect concentration (IC10) with Rattus norvegicus [1] (Rattus norvegicus, Sprague-Dawley, 24 h) worked out at 0.8 µM. Besides, the IC50 with Rattus norvegicus [1] (time hrs <=24) was 7.9 µM; on Cytochrome P450 2C8, > 100 µM; on Cytochrome P450 1A2, > 100 µM; on Cytochrome P450 2B6, > 100 µM. Further, the half-life in series [2] was 3 h; in series [13], 3 h; in [14], 3.4 h. In addition, the Activity with Rattus norvegicus [3] is recorded as 70%. Moreover, the Tmax turned out to be 0.42 h in [4], 0.25 h in series [6] and 0.58 h in series [7]. The Cmax in series [5] came to 268 ng/mL. This compound registered a clearance in series [8] of 8.8 mL/min/kg. The fraction unbound in series [9] and in series [15] was 0.018 throughout. The fraction unbound at 6 h, 5 µM in series [10] was found to be 0.018. The same compound yielded a solubility (thermodynamic) in series [11] of 97 µM (≈ 32.7 µg/mL). This compound also registered a bioavailability in [12] of 41%. In series [16], this compound yielded an AUC(0-t) of 1830 ng·h/mL.
